This passage reports inhibition results from ChEMBL document CHEMBL4261510, “Synthesis of novel inhibitors of α-amylase based on the thiazolidine-4-one skeleton containing a pyrazole moiety and their configurational studies” (Medchemcomm, 2017).

The target of test [1] is Alpha amylase (Homo sapiens) (UniProt P0DUB6). The test is described as follows: Inhibition of human alpha-amylase at 50 ug/ml using starch as substrate preincubated for 30 mins by 3,5-dinitrosalicylic acid color reagent based assay relative to control. In short, it runs like this:
(§1)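 Test samples were prepared as a DMSO stock of 10 mg/10 mL and assayed at 50, 100 and 200 μg mL–1. Enzyme was at 1 unit per mL in 20 mM sodium phosphate, pH 6.9. Sample and enzyme were incubated 30 min at 25 °C. DNSA colour reagent was added, then heated 15 min at 85 °C and read at 595 nm. Soluble potato starch (0.5–1% w/v) was the substrate. Inhibition % was taken against a DMSO control, with blanks correcting background.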

Test [2] shares this target. The test is described as follows: Inhibition of human alpha-amylase at 100 ug/ml using starch as substrate preincubated for 30 mins by 3,5-dinitrosalicylic acid color reagent based assay relative to control. In short, it runs like this:
as §1

Test [3] shares this target. The test is described as follows: Inhibition of human alpha-amylase at 200 ug/ml using starch as substrate preincubated for 30 mins by 3,5-dinitrosalicylic acid color reagent based assay relative to control. In short, it runs like this: as §1

Chain of Alpha amylase (Homo sapiens) (P0DUB6 whole entry, looked up): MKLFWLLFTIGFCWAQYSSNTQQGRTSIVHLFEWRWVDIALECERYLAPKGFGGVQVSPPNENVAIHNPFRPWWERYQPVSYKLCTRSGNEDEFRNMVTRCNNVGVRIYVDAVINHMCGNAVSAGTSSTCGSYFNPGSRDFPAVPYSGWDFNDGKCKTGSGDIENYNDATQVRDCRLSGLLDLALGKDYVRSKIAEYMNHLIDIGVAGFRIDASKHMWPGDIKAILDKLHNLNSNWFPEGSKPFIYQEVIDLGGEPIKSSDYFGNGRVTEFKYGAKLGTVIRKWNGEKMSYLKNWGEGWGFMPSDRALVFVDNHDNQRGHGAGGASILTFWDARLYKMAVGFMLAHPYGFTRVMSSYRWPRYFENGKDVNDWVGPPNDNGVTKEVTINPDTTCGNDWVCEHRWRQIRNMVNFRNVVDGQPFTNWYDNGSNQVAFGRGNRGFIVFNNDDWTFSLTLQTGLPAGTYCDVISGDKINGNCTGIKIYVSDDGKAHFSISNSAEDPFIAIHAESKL

In the case of `Cc1ccc(/N=C2/NC(=O)/C(=C/c3cn(-c4ccccc4)nc3-c3ccc(C)cc3)S2)cc1`, the inhibition in test [1] is 79.2%; in test [2] it was 83.7%; in test [3] it was 84%.
In the same order, the values of `COc1ccc(-c2nn(-c3ccccc3)cc2/C=C2\S/C(=N\c3ccc(C)cc3)NC2=O)cc1` are 75.9%, 90% and 92.2%.
On to `C[C@H]1O[C@H](O[C@H]2[C@H](O)[C@@H](O)[C@@H](O[C@H]3[C@H](O)[C@@H](O)C(O)O[C@@H]3CO)O[C@@H]2CO)[C@H](O)[C@@H](O)[C@@H]1N[C@H]1C=C(CO)[C@@H](O)[C@H](O)[C@H]1O` (some centres undefined), for which the inhibition in test [1] was 48.6%; in test [2], 53.8%; in test [3] it was 63.7%.
The corresponding values for `Cc1ccc(/N=C2/NC(=O)/C(=C/c3cn(-c4ccccc4)nc3-c3ccccc3)S2)cc1` are 48.1%, 81.6% and 84.3%.
For the molecule `Cc1ccc(/N=C2/NC(=O)/C(=C/c3cn(-c4ccccc4)nc3-c3ccc(Cl)cc3)S2)cc1`, the inhibition in test [1] came out at 50.9%; in test [2] it was 81.1%; in test [3], 75%.
In the same order, the values of `Cc1ccc(/N=C2/NC(=O)/C(=C/c3cn(-c4ccccc4)nc3-c3ccc(F)cc3)S2)cc1` are 77.1%, 81.6% and 78%.
The corresponding values for `Cc1ccc(/N=C2/NC(=O)/C(=C/c3cn(-c4ccccc4)nc3-c3ccc([N+](=O)[O-])cc3)S2)cc1` are 65.1%, 88.2% and 58%.
Take `Cc1ccc(/N=C2/NC(=O)/C(=C/c3cn(-c4ccccc4)nc3-c3ccc(Br)cc3)S2)cc1`: the inhibition is 52.1% in test [1], 72.9% in test [2] and 97.4% in test [3].

As usually defined, the inhibition is the change of the read-out against control, counted positive when it falls.
